One test has as its system COLO 205. In words: Cytotoxicity against human COLO205 cells after 48 hrs by XTT assay. It is filed as functional. As to conditions: COLO 205, 48 h. In outline: (§1)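 Two-day XTT colorimetric assay run on COLO205 and KM12 in parallel. Cells kept in RPMI-1640 with phenol red, 2mM L-glutamine and 10% FBS at 37 °C, 5% CO₂, and discarded after 25 passages. For the assay, cells were harvested into phenol-red-free medium without antibiotics and plated at 5,000 cells/well. After 24 hrs of incubation, samples were added as eight 2-fold serial dilutions. Values are the average of at least two tests.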
(Tetrazolium assays rely on reduction of a dye to a coloured formazan, in cell work by metabolically active cells.)

The test system of a further test is KM12. In words: Cytotoxicity against human KM12 cells after 48 hrs by XTT assay. It is filed as functional. As to conditions: KM12, 48 h. In outline: as §1

What is called GI50 is the concentration giving 50% growth inhibition.

Regarding `CC1(C)CCC[C@]2(C)[C@H]3COC(=O)C3=CC[C@@H]12` [CINNAMOLIDE], the concentration for 50% growth inhibition (GI50) in the test on COLO 205 and in the test with KM12 was more than 85 µM throughout.
Turning to `CC1(C)C=Cc2c(cc3c(c2O)C(=O)C[C@H](c2ccc(O)c(O)c2)C3)O1` [ZYGOLONE A], the GI50 worked out at 17 µM in the test with COLO 205 and 14 µM with KM12.
`CO[C@H]1O[C@H](OC)[C@H]2C1=CC[C@H]1C(C)(C)CC[C@@H](OC(=O)/C=C/c3ccc(O)cc3)[C@]21C`: the concentration for 50% growth inhibition (GI50) in the test on COLO 205 and in the test on KM12 was more than 45 µM throughout.
Consider `C=C(C)C1Cc2c(cc3c(c2O)C(=O)C[C@H](c2ccc(O)c(O)c2)C3)O1` (stereo not given in full) [ISOZYGOLONE A], for which the GI50 in the test with COLO 205 and with KM12 was 32 µM in each case.
In the case of `CC1(C)CC[C@@H](OC(=O)/C=C/c2ccc(O)cc2)[C@]2(C)[C@@H](C=O)C(C=O)=CC[C@@H]12`, the 50% growth inhibitory concentration (GI50) with COLO 205 came to 29 µM; with KM12, 25 µM.
The matching figures for `CC1(C)CC[C@@H](OC(=O)/C=C/c2ccc(O)cc2)[C@]2(C)[C@@H]3C(=CC[C@@H]12)CO[C@@H]3O`: 18 µM and 14 µM.
As for `COc1ccc([C@H]2CC(=O)c3c(cc4c(c3O)C=CC(C)(C)O4)C2)cc1O`, the figures for the GI50 in the test on COLO 205 and in the test with KM12 were 11 µM and 17 µM, respectively.
The matching figures for `COc1cc(O)c2c(c1)C[C@@H](c1ccc(O)c(O)c1)CC2=O` [CALOTHYRLONE A]: more than 67 µM and more than 67 µM.
For the molecule `C=C(C)C1Cc2c(cc3c(c2O)C(=O)C[C@H](c2ccc(O)cc2)C3)O1` (stereo not given in full), the GI50 was 35 µM with COLO 205 and 29 µM with KM12.
The matching figures for `CC1(C)CC[C@@H](OC(=O)/C=C/c2ccc(O)cc2)[C@]2(C)[C@@H]3C(=CC[C@@]12O)CO[C@@H]3O`: 29 µM and 25 µM.

(Values after ChEMBL document CHEMBL2331156, “Growth inhibition of human colon carcinoma cells by sesquiterpenoids and tetralones of Zygogynum calothyrsum” (2013).)
